Calls of active or inactive are those of the source. No cut-off for these calls is given here.
What was measured:
Escherichia coli [1] = test: Antibacterial activity against drug-resistant NDM1 producing Escherichia coli clinical isolate Ecl-14-58 after 16 to 20 hrs by broth microdilution method; type: functional
In short: (§1)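 CLSI broth microdilution in Mueller-Hinton broth. A 4-6 h culture was diluted to about 10⁶ CFU/mL and mixed 1:1 with compound dilutions prepared at 256 to 0.5 µg/mL from aqueous stocks. Plates were incubated at 37 °C for 16-20 h and read visually for MIC. Each concentration was run in duplicate, and the experiment was repeated at least twice. Vancomycin and meropenem were comparators.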

Escherichia coli [2] = test: Antibacterial activity against drug-resistant NDM1 producing Escherichia coli clinical isolate EA-14-61 after 16 to 20 hrs by broth microdilution method; type: functional; in short: as §1
Enterococcus faecalis = test: Antibacterial activity against Enterococcus faecalis ATCC 29212 after 16 to 20 hrs by broth microdilution method; type: functional
In short: (§2)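 Broth microdilution per CLSI. Bacteria grown 4-6 h (about 10⁸ CFU/mL), then diluted to about 10⁶ CFU/mL. Medium: Mueller-Hinton broth, except Luria-Bertani broth for E. coli. Compounds in sterile water, twofold series 256-0.5 µg/mL, mixed 1:1 with inoculum, 37 °C for 16-20 h. MIC is the lowest concentration without visible growth. Duplicate wells; experiment repeated at least twice.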

Klebsiella pneumoniae [3] = test: Antibacterial activity against drug-resistant carbapenemase producing Klebsiella pneumoniae clinical isolate KP-14-4 after 16 to 20 hrs by broth microdilution method; type: functional; in short: as §1
Klebsiella pneumoniae [4] = test: Antibacterial activity against drug-resistant carbapenemase producing Klebsiella pneumoniae clinical isolate KP-14-1 after 16 to 20 hrs by broth microdilution method; type: functional; in short: as §1
Escherichia coli [5] = test: Induction of inner membrane permeabilization in Escherichia coli ATCC 25922 at 10 to 20 ug/ml measured every 2 mins for 12 mins by propidium iodide staining-based fluorescence assay; type: functional, organism-based
In short: (§3)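 Mid-log cells (~10⁸ CFU/mL) were suspended in PBS (S. aureus) or HEPES/glucose/KCl (E. coli). They were preincubated with propidium iodide for 30 min (S. aureus) or 40 min (E. coli), and baseline fluorescence was read for 8 min. Compound was added to 20 µg/mL final, and fluorescence (ex 535/em 617 nm) was read every 2 min for 12 min.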

Klebsiella pneumoniae [6] = test: Antibacterial activity against drug-resistant carbapenemase producing Klebsiella pneumoniae clinical isolate KP-13-54 after 16 to 20 hrs by broth microdilution method; type: functional; in short: as §1
Klebsiella pneumoniae [7] = test: Antibacterial activity against drug-resistant carbapenemase producing Klebsiella pneumoniae clinical isolate KP-14-18 after 16 to 20 hrs by broth microdilution method; type: functional; in short: as §1
Escherichia coli [8] = test: Antibacterial activity against drug-resistant NDM1 producing Escherichia coli clinical isolate SM-15-84 after 16 to 20 hrs by broth microdilution method; type: functional; in short: as §1
Staphylococcus aureus [9] = test: Antibacterial activity against methicillin-resistant Staphylococcus aureus clinical isolate 1-may after 16 to 20 hrs by broth microdilution method; type: functional; in short: as §1
Klebsiella pneumoniae [10] = test: Antibacterial activity against drug-resistant carbapenemase producing Klebsiella pneumoniae clinical isolate KP-14-5 after 16 to 20 hrs by broth microdilution method; type: functional; in short: as §1
Escherichia coli [11] = test: Antibacterial activity against drug-resistant NDM1 producing Escherichia coli clinical isolate 1460 after 16 to 20 hrs by broth microdilution method; type: functional; in short: as §1
Staphylococcus aureus [12] = test: Antibacterial activity against methicillin-resistant Staphylococcus aureus clinical isolate 20131012632sau after 16 to 20 hrs by broth microdilution method; type: functional; in short: as §1
Escherichia coli [13] = test: Antibacterial activity against drug-resistant NDM1 producing Escherichia coli clinical isolate KP-13-58 after 16 to 20 hrs by broth microdilution method; type: functional; in short: as §1
Staphylococcus aureus [14] = test: Antibacterial activity against methicillin-resistant Staphylococcus aureus clinical isolate 1207007 after 16 to 20 hrs by broth microdilution method; type: functional; in short: as §1
Staphylococcus aureus [15] = test: Induction of inner membrane permeabilization in Staphylococcus aureus ATCC 29213 at 10 to 20 ug/ml measured every 2 mins for 12 mins by propidium iodide staining-based fluorescence assay; type: functional, organism-based; in short: as §3
Escherichia coli [16] = test: Induction of cytoplasmic membrane depolarization in Escherichia coli ATCC 25922 at 10 to 20 ug/ml measured every 2 mins for 12 mins by DiSC35 dye-based fluorescence assay; type: functional, organism-based
In short: (§4)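 Mid-log cells (~10⁸ CFU/mL) were suspended in PBS (S. aureus) or HEPES/glucose/KCl with EDTA (E. coli). They were preloaded with DiSC3(5) for 30 min (S. aureus) or 40 min (E. coli), and baseline fluorescence was read for 8 min. Compound was added to 20 µg/mL final, and fluorescence (ex 622/em 670 nm) was read every 2 min for 12 min. Water served as control.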

Klebsiella pneumoniae [17] = test: Antibacterial activity against drug-resistant carbapenemase producing Klebsiella pneumoniae clinical isolate KP-13-45 after 16 to 20 hrs by broth microdilution method; type: functional; in short: as §1
Staphylococcus aureus [18] = test: Antibacterial activity against methicillin-resistant Staphylococcus aureus clinical isolate 1105183 cono7 after 16 to 20 hrs by broth microdilution method; type: functional; in short: as §1
Escherichia coli [19] = test: Antibacterial activity against drug-resistant NDM1 producing Escherichia coli clinical isolate CF-15-61 after 16 to 20 hrs by broth microdilution method; type: functional; in short: as §1
Escherichia coli [20] = test: Antibacterial activity against drug-resistant NDM1 producing Escherichia coli clinical isolate EC-13-49 after 16 to 20 hrs by broth microdilution method; type: functional; in short: as §1
Staphylococcus aureus [21] = test: Antibacterial activity against methicillin-resistant Staphylococcus aureus clinical isolate 0906202 after 16 to 20 hrs by broth microdilution method; type: functional; in short: as §1
Escherichia coli [22] = test: Antibacterial activity against drug-resistant NDM1 producing Escherichia coli clinical isolate EC-14-54 after 16 to 20 hrs by broth microdilution method; type: functional; in short: as §1
Staphylococcus aureus [23] = test: Antibacterial activity against methicillin-resistant Staphylococcus aureus clinical isolate 1208143 after 16 to 20 hrs by broth microdilution method; type: functional; in short: as §1
Escherichia coli [24] = test: Antibacterial activity against Escherichia coli ATCC 25922 after 16 to 20 hrs by broth microdilution method; type: functional; in short: as §2
[25] = Hemolytic activity in sheep RBC after 1 hr; type: ADME, cell-based, Ovis aries, Erythrocyte; conditions: sheep red blood cells (erythrocytes)
In short: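 Sheep red blood cells (150 µL suspension) mixed with 50 µL of compound dilutions (5120-10 µg/mL), 1 h at 37 °C, then centrifuged. Supernatant read at 540 nm. Percent hemolysis calculated relative to RBC-only control (0%) and 0.1% Triton X-100 (100%).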

Klebsiella pneumoniae [26] = test: Antibacterial activity against drug-resistant carbapenemase producing Klebsiella pneumoniae clinical isolate KP-13-55 after 16 to 20 hrs by broth microdilution method; type: functional; in short: as §1
Staphylococcus aureus [27] = test: Induction of cytoplasmic membrane depolarization in Staphylococcus aureus ATCC 29213 at 10 to 20 ug/ml measured every 2 mins for 12 mins by DiSC35 dye-based fluorescence assay; type: functional, organism-based; in short: as §4
Staphylococcus aureus [28] = test: Antibacterial activity against methicillin-resistant Staphylococcus aureus clinical isolate 1104060 after 16 to 20 hrs by broth microdilution method; type: functional; in short: as §1
Staphylococcus aureus [29] = test: Antibacterial activity against Staphylococcus aureus ATCC 29213 after 16 to 20 hrs by broth microdilution method; type: functional; in short: as §2
Klebsiella pneumoniae [30] = test: Antibacterial activity against drug-resistant carbapenemase producing Klebsiella pneumoniae clinical isolate KP-14-2 after 16 to 20 hrs by broth microdilution method; type: functional; in short: as §1
Klebsiella pneumoniae [31] = test: Antibacterial activity against drug-resistant carbapenemase producing Klebsiella pneumoniae clinical isolate KP-14-8 after 16 to 20 hrs by broth microdilution method; type: functional; in short: as §1
Klebsiella pneumoniae [32] = test: Antibacterial activity against drug-resistant carbapenemase producing Klebsiella pneumoniae clinical isolate KP-14-3 after 16 to 20 hrs by broth microdilution method; type: functional; in short: as §1
Escherichia coli [33] = test: Antibacterial activity against drug-resistant NDM1 producing Escherichia coli clinical isolate Ecl-14-56 after 16 to 20 hrs by broth microdilution method; type: functional; in short: as §1
Klebsiella pneumoniae [34] = test: Antibacterial activity against drug-resistant carbapenemase producing Klebsiella pneumoniae clinical isolate EC-13-23 after 16 to 20 hrs by broth microdilution method; type: functional; in short: as §1
Klebsiella pneumoniae [35] = test: Antibacterial activity against drug-resistant carbapenemase producing Klebsiella pneumoniae clinical isolate KP-14-45 after 16 to 20 hrs by broth microdilution method; type: functional; in short: as §1
Escherichia coli [36] = test: Antibacterial activity against drug-resistant NDM1 producing Escherichia coli clinical isolate Ecl-13-62 after 16 to 20 hrs by broth microdilution method; type: functional; in short: as §1
Staphylococcus aureus [37] = test: Antibacterial activity against methicillin-resistant Staphylococcus aureus clinical isolate 0831010 after 16 to 20 hrs by broth microdilution method; type: functional; in short: as §1
Escherichia coli [38] = test: Antibacterial activity against drug-resistant NDM1 producing Escherichia coli clinical isolate Ecl-14-59 after 16 to 20 hrs by broth microdilution method; type: functional; in short: as §1
Salmonella enterica = test: Antibacterial activity against Salmonella enterica ATCC 13076 after 16 to 20 hrs by broth microdilution method; type: functional; in short: as §2
Staphylococcus aureus [39] = test: Antibacterial activity against methicillin-resistant Staphylococcus aureus clinical isolate 20130911034sau after 16 to 20 hrs by broth microdilution method; type: functional; in short: as §1
Escherichia coli [40] = test: Antibacterial activity against drug-resistant NDM1 producing Escherichia coli clinical isolate CF-13-61 after 16 to 20 hrs by broth microdilution method; type: functional; in short: as §1

CCCCCCCC[N+](C)(C)CC(=O)Nc1ccc(C(=O)/C=C/c2ccccc2C(F)(F)F)cc1.[Cl-]
MIC (Escherichia coli [1]): 8 µg/mL
MIC (Escherichia coli [2]): 8 µg/mL
MIC (Enterococcus faecalis): 4 µg/mL
MIC (Klebsiella pneumoniae [3]): 8 µg/mL
MIC (Klebsiella pneumoniae [4]): > 128 µg/mL
Activity (Escherichia coli [5]): Active
MIC (Klebsiella pneumoniae [6]): 4 µg/mL
MIC (Klebsiella pneumoniae [7]): 16 µg/mL
MIC (Escherichia coli [8]): 128 µg/mL
MIC (Staphylococcus aureus [9]): 0.5 µg/mL
MIC (Klebsiella pneumoniae [10]): 8 µg/mL
MIC (Escherichia coli [11]): 8 µg/mL
MIC (Staphylococcus aureus [12]): 4 µg/mL
MIC (Escherichia coli [13]): 1 µg/mL
MIC (Staphylococcus aureus [14]): 2 µg/mL
Activity (Staphylococcus aureus [15]): Active
Activity (Escherichia coli [16]): Active
MIC (Klebsiella pneumoniae [17]): 8 µg/mL
MIC (Staphylococcus aureus [18]): 1 µg/mL
MIC (Escherichia coli [19]): 4 µg/mL
MIC (Escherichia coli [20]): 8 µg/mL
MIC (Staphylococcus aureus [21]): 1 µg/mL
MIC (Escherichia coli [22]): 16 µg/mL
MIC (Staphylococcus aureus [23]): 1 µg/mL
MIC (Escherichia coli [24]): 8 µg/mL
HC50 at 1 h [25]: 136 µg/mL
MIC (Klebsiella pneumoniae [26]): 16 µg/mL
Activity (Staphylococcus aureus [27]): Active
MIC (Staphylococcus aureus [28]): 16 µg/mL
MIC (Staphylococcus aureus [29]): 2 µg/mL
MIC (Klebsiella pneumoniae [30]): > 128 µg/mL
MIC (Klebsiella pneumoniae [31]): 8 µg/mL
MIC (Klebsiella pneumoniae [32]): 8 µg/mL
MIC (Escherichia coli [33]): 4 µg/mL
MIC (Klebsiella pneumoniae [34]): 4 µg/mL
MIC (Klebsiella pneumoniae [35]): 8 µg/mL
MIC (Escherichia coli [36]): 8 µg/mL
MIC (Staphylococcus aureus [37]): 0.5 µg/mL
MIC (Escherichia coli [38]): 8 µg/mL
MIC (Salmonella enterica): 16 µg/mL
MIC (Staphylococcus aureus [39]): 0.5 µg/mL
MIC (Escherichia coli [40]): 4 µg/mL

CCCCCCCC[N+](C)(C)CC(=O)Nc1ccc(C(=O)/C=C/c2ccco2)cc1.[Cl-]
MIC (Escherichia coli [1]): 16 µg/mL
MIC (Escherichia coli [2]): 16 µg/mL
MIC (Enterococcus faecalis): 4 µg/mL
MIC (Klebsiella pneumoniae [3]): 16 µg/mL
MIC (Klebsiella pneumoniae [4]): 32 µg/mL
MIC (Klebsiella pneumoniae [6]): 16 µg/mL
MIC (Klebsiella pneumoniae [7]): 32 µg/mL
MIC (Escherichia coli [8]): 32 µg/mL
MIC (Staphylococcus aureus [9]): 4 µg/mL
MIC (Klebsiella pneumoniae [10]): 16 µg/mL
MIC (Escherichia coli [11]): 16 µg/mL
MIC (Staphylococcus aureus [12]): 8 µg/mL
MIC (Escherichia coli [13]): 4 µg/mL
MIC (Staphylococcus aureus [14]): 2 µg/mL
MIC (Klebsiella pneumoniae [17]): 32 µg/mL
MIC (Staphylococcus aureus [18]): 4 µg/mL
MIC (Escherichia coli [19]): 16 µg/mL
MIC (Escherichia coli [20]): 16 µg/mL
MIC (Staphylococcus aureus [21]): 16 µg/mL
MIC (Escherichia coli [22]): 32 µg/mL
MIC (Staphylococcus aureus [23]): 2 µg/mL
MIC (Escherichia coli [24]): 4 µg/mL
HC50 at 1 h [25]: 137 µg/mL
MIC (Klebsiella pneumoniae [26]): 32 µg/mL
MIC (Staphylococcus aureus [28]): 32 µg/mL
MIC (Staphylococcus aureus [29]): 1 µg/mL
MIC (Klebsiella pneumoniae [30]): 2 µg/mL
MIC (Klebsiella pneumoniae [31]): 16 µg/mL
MIC (Klebsiella pneumoniae [32]): 32 µg/mL
MIC (Escherichia coli [33]): 16 µg/mL
MIC (Klebsiella pneumoniae [34]): 8 µg/mL
MIC (Klebsiella pneumoniae [35]): 32 µg/mL
MIC (Escherichia coli [36]): 8 µg/mL
MIC (Staphylococcus aureus [37]): 2 µg/mL
MIC (Escherichia coli [38]): 16 µg/mL
MIC (Salmonella enterica): 16 µg/mL
MIC (Staphylococcus aureus [39]): 2 µg/mL
MIC (Escherichia coli [40]): 64 µg/mL

Reference: ChEMBL document CHEMBL4138242, “Synthesis and antibacterial evaluation of novel cationic chalcone derivatives possessing broad spectrum antibacterial activity” (Eur J Med Chem, 2018)
